Assays:
Assay type in all cases: functional
Liver microsome [1] = assay: Effect on mitochondrial transmembrane potential in Wistar Han rat liver mitochondria energized with succinate assessed as mitochondrial transmembrane electropotential at 0.133 ug/mg of protein (reference value: 216.0 +/- 7.4 mV)
Liver microsome [2] = assay: Effect on mitochondrial transmembrane potential in Wistar Han rat liver mitochondria energized with succinate assessed as ADP depolarization at 0.667 ug/mg of protein (reference value: 34.7 +/- 1.4 mV)
Liver microsome [3] = assay: Effect on mitochondrial transmembrane potential in Wistar Han rat liver mitochondria energized with succinate assessed as ADP depolarization at 0.133 ug/mg of protein (reference value: 34.7 +/- 1.4 mV)
Liver microsome [4] = assay: Effect on mitochondrial transmembrane potential in Wistar Han rat liver mitochondria energized with succinate assessed as ADP depolarization at 0.333 ug/mg of protein (reference value: 34.7 +/- 1.4 mV)
Liver microsome [5] = assay: Effect on mitochondrial transmembrane potential in Wistar Han rat liver mitochondria energized with succinate assessed as mitochondrial transmembrane electropotential at 0.06 ug/mg of protein (reference value: 216.0 +/- 7.4 mV)
Liver microsome [6] = assay: Effect on mitochondrial transmembrane potential in Wistar Han rat liver mitochondria energized with succinate assessed as time duration of lag phase at 0.333 ug/mg of protein (reference value: 33.0 +/- 4.6 sec)
How it was run: (§1)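 Isolated male Wistar rat liver mitochondria (1.5 mg protein) in 125 mM sucrose, 65 mM KCl, 5 mM KH2PO4, 2.5 mM MgCl2, 5 mM HEPES pH 7.4, 30°C, with 3 μM TPP+. Compound added for 1 min, then 10 mM succinate plus 3 μM rotenone. State 3 started with ADP (83.3 nmol/mg protein). ΔΨ read with a TPP+-selective electrode and calculated by the Kamo equation without binding correction.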

Liver microsome [7] = assay: Effect on mitochondrial transmembrane potential in Wistar Han rat liver mitochondria energized with succinate assessed as time duration of lag phase at 0.667 ug/mg of protein (reference value: 33.0 +/- 4.6 sec); how it was run: as §1
Liver microsome [8] = assay: Effect on mitochondrial transmembrane potential in Wistar Han rat liver mitochondria energized with succinate assessed as mitochondrial transmembrane electropotential at 0.133 ug/mg of protein (reference value: 204.2 +/- 5.6 mV)
Liver microsome [9] = assay: Effect on mitochondrial transmembrane potential in Wistar Han rat liver mitochondria energized with succinate assessed as ADP depolarization at 0.333 ug/mg of protein (reference value: 25.3 +/- 2.1 mV)
Liver microsome [10] = assay: Effect on mitochondrial transmembrane potential in Wistar Han rat liver mitochondria energized with succinate assessed as time duration of lag phase at 1.333 ug/mg of protein (reference value: 33.0 +/- 4.6 sec); how it was run: as §1
Liver microsome [11] = assay: Effect on mitochondrial transmembrane potential in Wistar Han rat liver mitochondria energized with succinate assessed as mitochondrial transmembrane electropotential at 0.133 ug/mg of protein (reference value: 220.6 +/- 2.5 mV)
Liver microsome [12] = assay: Effect on mitochondrial transmembrane potential in Wistar Han rat liver mitochondria energized with succinate assessed as time duration of lag phase at 0.067 ug/mg of protein (reference value: 40.5 +/- 4.5 sec); how it was run: as §1
Liver microsome [13] = assay: Effect on mitochondrial transmembrane potential in Wistar Han rat liver mitochondria energized with succinate assessed as mitochondrial transmembrane electropotential at 0.667 ug/mg of protein (reference value: 198.0 +/- 5.6 mV)
Liver microsome [14] = assay: Effect on mitochondrial transmembrane potential in Wistar Han rat liver mitochondria energized with succinate assessed as ADP depolarization at 0.667 ug/mg of protein (reference value: 23.9 +/- 3.3 mV)
Liver microsome [15] = assay: Effect on mitochondrial transmembrane potential in Wistar Han rat liver mitochondria energized with succinate assessed as mitochondrial transmembrane electropotential at 1.333 ug/mg of protein (reference value: 198.0 +/- 5.6 mV); how it was run: as §1

For C=C(C)[C@@H]1CC[C@]2(COC(=O)C[n+]3ccc(N(C)C)cc3)CC[C@]3(C)[C@H](CC[C@@H]4[C@@]5(C)CC[C@H](OC(=O)C[n+]6ccc(N(C)C)cc6)C(C)(C)[C@@H]5CC[C@]43C)[C@@H]12.[Cl-].[Cl-], the Activity (Liver microsome [1]) was 212 mV, the Activity (Liver microsome [2]) was 28.6 mV and the Activity (Liver microsome [3]) was 29.8 mV. For the same compound, the Activity (Liver microsome [4]) was 29 mV and the Activity (Liver microsome [5]) was 209 mV.

Compound C=C(C)[C@@H]1CC[C@]2(COC(=O)CC[n+]3ccc(N(C)C)cc3)CC[C@]3(C)[C@H](CC[C@@H]4[C@@]5(C)CC[C@H](OC(=O)CC[n+]6ccc(N(C)C)cc6)C(C)(C)[C@@H]5CC[C@]43C)[C@@H]12.[Cl-].[Cl-] has a TIME (Liver microsome [6]) of 0.00894 h, a TIME (Liver microsome [7]) of 0.00894 h and an Activity (Liver microsome [8]) of 206 mV. It also gave an Activity (Liver microsome [9]) of 27.1 mV and a TIME (Liver microsome [10]) of 0.00983 h.

For C=C(C)[C@@H]1CC[C@]2(COC(=O)C[N+](C)(C)C(C)C)CC[C@]3(C)[C@H](CC[C@@H]4[C@@]5(C)CC[C@H](OC(=O)C[N+](C)(C)C(C)C)C(C)(C)[C@@H]5CC[C@]43C)[C@@H]12.[Cl-].[Cl-], the Activity (Liver microsome [11]) was 217 mV.

In the case of C=C(C)[C@@H]1CC[C@]2(COC(=O)C(CC)[n+]3ccc(N(C)C)cc3)CC[C@]3(C)[C@H](CC[C@@H]4[C@@]5(C)CC[C@H](OC(=O)C(CC)[n+]6ccc(N(C)C)cc6)C(C)(C)[C@@H]5CC[C@]43C)[C@@H]12 (stereo not given in full), the TIME (Liver microsome [12]) is reported as 0.0123 h, the Activity (Liver microsome [13]) is reported as 193 mV and the Activity (Liver microsome [14]) is reported as 23 mV. For the same compound, the Activity (Liver microsome [15]) was 190 mV.
